# STAT1 act-1 – STAT1 signaling activators, primary screen, cell-based, HTS, luciferase reporter; NIH 3T3 STAT1-luciferase reporter, IFN-gamma, luminescence; 100% = IFN-gamma alone, no compound; activation (% of control), % at 5.5 µM; hit rate 2.6% among 200,000; AID 932, 2007;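 active = activation above the screen-wide mean activation plus 3 SD, cut at about 130% in these data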;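 note: raw ratio to IFN-gamma control signal so 100% means no change and 0% no light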
# STAT3 act-1 – IL-6 driven STAT3 reporter potentiators, primary screen, U3A cells, luciferase, luminescence, MLSCN library; IL-6 STAT3-luciferase reporter; 100% = signal with IL-6 EC80 alone; activation (% of control), % at 5.6 µM; hit rate 0.91% among 190,000;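 active = activation above the screen-wide mean of compound activation plus 3 SD, cut at about 130% in these data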;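 note: 0% = background luminescence of wells with medium and substrate only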
#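 Test system: STAT3-luciferase reporter U3A cells; Detection: reporter luminescence signal; Times: 1 h compound pre-exposure, 6 h IL-6 stimulation, 37 °C; Benchmarks: IL-6-only high control; Also added: IL-6 stimulus at 33 ng/mL final.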
# NF-kB expr up – activators of NF-kB expression in neurons, primary screen, cell-based, HTS; human neuronal cells, NF-kB reporter expression; stronger effect = higher value; fold change at 12.5 µM; hit rate 1.6% among 190,000; in the data active = fold change above about 3.3
# STAT3 blocker – IL-6 driven STAT3 reporter inhibitors, primary screen, U3A cells, luciferase, luminescence, MLSCN library | IL-6 STAT3-luciferase reporter; host cell line lacks STAT1 | inhibition, % at 5.5 µM | hit rate 0.89% among 190,000;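 active = inhibition above the mean inhibition across all screened compounds plus 3 SD, cut at about 44% in these data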;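 note: 0% = DMSO only wells and 100% = 100 µM nifuroxazide control wells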
# STAT1 inh – STAT1 signaling inhibitors, primary screen, cell-based, HTS, luciferase reporter | NIH 3T3 STAT1-luciferase reporter, IFN-gamma, luminescence | inhibition, % at 5.5 µM | hit rate 0.35% among 200,000 | AID 920, 2007;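 active = inhibition above a set limit, the mean inhibition across all tested compounds plus 3 SD, cut at about 34% in these data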;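 note: 0% = IFN-gamma with DMSO and 100% = IFN-gamma with 300 µM nifuroxazide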
# APP 5'UTR act – activators of APP 5'UTR luciferase reporter, primary screen, SH-SY5Y cells. activation, % at 2 µM. SH-SY5Y APP 5'UTR luciferase reporter, luminescence; zero percent = DMSO vehicle wells. hit rate 1% among 190,000;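 active = activation above a set limit, based on mean plus 3 SD of controls, cut at about 140% in these data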
# STAT3 act-2 – STAT3 reporter potentiators, retest of hits, confirmation, U3A cells, luciferase, luminescence; shares compounds with STAT3 act-1; IL-6 potentiation; U3A cells lack STAT1; 100 means same as IL-6 alone; potentiation (% of control), % at 5.7 µM; hit rate 64% among 1,200;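 active = percent activation of the STAT3 luciferase reporter above a set limit taken from the earlier primary screen, cut at about 130% in these data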;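 note: 0% = background signal of medium plus substrate and 100% = median of IL-6 with DMSO wells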
# NFkB act 2 – NF-kB reporter activators in human cells, counter-screen for STAT3 activator project; shares compounds with STAT3 act-1; NF-kappaB reporter activation; activation (% of control), % at 5.7 µM; hit rate 11% among 1,200; in the data active = activation above about 120%;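 note: reporter induced by TNF-alpha stimulation; 100% = median of stimulated DMSO wells and 0% = no signal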
# STAT1 act-2 – STAT1 reporter activators, IFN-gamma induced, counter-screen for STAT3 activator project, cell-based, NIH 3T3, luciferase luminescence; shares compounds with STAT3 act-1; NIH 3T3 STAT1-luciferase reporter; activation (% of control), % at 5.7 µM; hit rate 13% among 1,200; AID 1318, 2008;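 active = activation above the solvent-only control well mean plus 3 SD, set per screening run, cut at about 120% in these data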;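 note: 100% = IFN-gamma with DMSO median signal so 100% means no change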
# The depositor's hits bear a star; nt = no result shown. Most compounds without a hit are left out; they make up all but 5.1% or so of the library.
SMILES,STAT1 act-1,STAT3 act-1,NF-kB expr up,STAT3 blocker,STAT1 inh,APP 5'UTR act,STAT3 act-2,NFkB act 2,STAT1 act-2
O=C(CC1Nc2ccccc2NC1=O)Nc1ccc2c(c1)OCO2 (centres undefined),111.2,89.8,1.52,13.5,-13.7,31.3,nt,nt,nt
COc1ccc(C2CC3(CC(C)(C)NC(=S)N3)Oc3cc(O)cc(C)c32)cc1 (centres undefined),105.4,362.9*,0.99,-329.5,-6.0,9.8,267.6*,109.8,106.0
COc1cccc(C(=O)NC(=S)Nc2ccccc2N2CCCC2)c1,100.4,147.2*,1,-46.8,-0.6,-17.2,141.0*,106.3,92.8
CCCCNC(=S)Nc1cccc(C(C)=O)c1,96.0,100.4,1.72,-2.1,4.4,-1.9,nt,nt,nt
C[n+]1c2n(c3ccccc31)N=C(c1ccc(Br)cc1)CS2,78.2,136.4*,2.14,-35.2,23.8,15.7,122.2,95.9,71.5
O=C(Cc1c[nH]c2ccccc12)NNC(=O)c1ccccc1,102.3,109.4,1.04,-12.7,-2.5,12.3,nt,nt,nt
O=C(O)CCNc1cc2ccccc2cc1C(=O)O,99.5,142.3*,1.06,-45.5,-1.2,-22.3,97.4,105.7,104.7
O=S(=O)(Nc1cc(Sc2cccc3cccnc23)c(O)c2ccccc12)c1ccccc1,96.0,176.3*,0.5,-96.3,4.5,-74.9,148.2*,128.1*,128.4*
CCOC(=O)c1c(C)[nH]c(C(=O)OCC(=O)Nc2cc(C)c(Cl)cc2OC)c1C,100.3,142.4*,0.98,-53.7,-0.3,nt,126.8,102.4,104.5
FC(F)(F)c1cc(Cl)c2nc(-c3ccccc3)cn2c1,122.8,158.2*,10.7*,-72.6,-25.5,163.5*,173.1*,140.2*,202.4*
Cc1nc2ccccc2c2c1C(=O)N(c1cccc(C(=O)O)c1)C2=O,97.3,109.0,1.08,-5.9,-0.4,16.8,nt,nt,nt
Cn1c(CNc2nc3ccccc3n2C)nc2ccccc21,113.8,100.0,1.84,4.4,-13.2,29.6,nt,nt,nt
CCOC(=O)C(C)Oc1ccsc1C(=O)OC (centres undefined),97.8,103.9,1.28,-2.0,2.4,9.9,nt,nt,nt
Cc1ccc(NC(=O)C(C)Sc2nnc(-c3cccnc3)n2-c2ccccc2)cc1 (centres undefined),101.1,100.0,0.96,6.9,-1.2,nt,nt,nt,nt
CCCCOP(=O)(OCCCC)C1(NS(=O)(=O)c2ccccc2)C=CC(=O)c2ccccc21 (centres undefined),100.0,144.5*,0.74,-55.1,-0.1,-0.6,114.3,101.6,99.5
Cc1ccc(C(=O)N2CCN3C(=O)c4ccccc4C23c2ccccc2)cc1 (centres undefined),94.0,158.5*,1.18,-60.5,4.9,1.0,110.8,102.2,100.9
CCCCNC(=O)C1(NC(=O)Nc2ccc(C)cc2)CCCCC1,96.8,106.1,0.86,-6.1,1.0,-8.4,nt,nt,nt
Cc1ccc(S(=O)(=O)Nc2ccnc(-c3cccnc3)n2)cc1,99.2,94.1,0.87,9.4,0.7,-3.6,nt,nt,nt
Cc1cc2ccccn2c1C(=O)Nc1ccc(Cl)cc1,119.3,155.9*,1.1,-61.8,-19.9,89.4,165.9*,114.0,118.2
CCOC(=O)c1cnn(-c2nc3c(C)cccc3s2)c1C,98.1,151.5*,1.45,-61.7,2.0,7.4,130.2,101.2,102.0
CCN(CC)C(=S)Nc1cc(C(=O)OC)ccc1C(=O)OC,101.1,99.8,1.11,-2.3,1.2,1.8,nt,nt,nt
O=C(CSC1CC(=O)N(c2ccc(C(=O)O)cc2)C1=O)Nc1ccc(Cl)cc1 (centres undefined),98.1,105.3,1.16,-3.8,2.6,22.8,nt,nt,nt
C#CCn1c(=NC(=O)c2ccc(S(=O)(=O)N3CCc4ccccc4C3)cc2)sc2cc(S(N)(=O)=O)ccc21,100.5,143.9*,1.06,-57.1,-0.6,5.2,138.0*,113.1,102.5
Cc1cccc(C2c3[nH]c4ccccc4c3CCN2Cc2ccc(C)s2)n1 (centres undefined),95.8,142.2*,1.17,-43.3,3.0,9.4,124.0,99.0,91.0
O=C(O)c1cc(-c2ccccc2)n(-c2ccc(Cl)cc2)n1,97.8,106.6,1.02,-8.6,2.5,-3.7,nt,nt,nt
SMILES,STAT1 act-1,STAT3 act-1,NF-kB expr up,STAT3 blocker,STAT1 inh,APP 5'UTR act,STAT3 act-2,NFkB act 2,STAT1 act-2
Cc1ccc(/C=N/NC(=O)c2ccc(Br)o2)s1,107.7,109.5,2.05,-14.4,-8.6,41.8,nt,nt,nt
COc1cccc(C(=O)O/N=C(\N)c2ccncc2)c1OC,114.5,100.2,1.76,-1.2,-16.3,32.1,nt,nt,nt
C[n+]1cccc(C(=O)NNC(=O)C23CC4CC(CC(C4)C2)C3)c1,102.8,96.6,1.46,7.3,-5.2,-15.3,nt,nt,nt
CCOc1ccc(NC(=O)CN(C)CC(=O)Nc2cc(Cl)ccc2C#N)cc1OCC,87.3,154.0*,0.76,-59.5,13.8,8.9,132.4,98.7,91.7
Cc1cc2ccc(C)c(C)c2nc1SCC(=O)c1cccs1,81.1,159.9*,0.71,-66.2,21.0,-1.9,134.1*,99.6,91.0
Cc1cccc2nc(CSc3nc4[nH]ncc4c(=O)n3-c3ccccc3Cl)cc(=O)n12,79.3,136.4*,0.62,-29.8,22.6,5.4,151.7*,96.2,87.6
Cn1c(C(=O)c2ccccc2[N+](=O)[O-])nc2ccccc21,105.7,144.9*,0.99,-49.1,-5.5,-6.4,142.4*,96.0,94.1
Cc1ccc(C2=NN(S(C)(=O)=O)C(c3ccc4nccnc4c3)C2)cc1 (centres undefined),123.0,102.8,1.98,-6.0,-21.7,17.4,nt,nt,nt
CC(=O)c1c(C)[nH]c(C(=O)OCC(=O)NCCc2ccc(F)cc2)c1C,92.9,98.2,0.97,7.3,7.7,12.9,nt,nt,nt
CCN(C(=O)COC(=O)/C=C/c1ccccc1)C1CCCCC1,95.7,106.1,1,0.7,4.3,-8.0,nt,nt,nt
Cc1[nH]n(-c2ccccc2)c(=O)c1/C=C1/C=c2ccccc2=N1,100.7,155.8*,1.41,-63.0,-1.9,20.2,170.3*,100.9,100.1
Cc1cc(S(=O)(=O)Nc2ccc(F)cc2)c(C)s1,99.9,99.5,0.99,2.1,0.1,14.0,nt,nt,nt
N#C/C(=C\c1ccco1)Sc1nc2ccccc2s1,103.8,137.6*,1.24,-44.6,-4.2,0.2,122.2,106.7,102.5
